This is an account of results in ChEMBL document CHEMBL1154319, “Further studies on the chemistry of the flustra alkaloids from the bryozoan Flustra foliacea” (2009).

In assay [1] the test system is Cyberlindnera jadinii. As to the kind of experiment: Antifungal activity against Candida utilis ATCC 9950 at 1.4 mol by disk diffusion method. The format is functional. The method, boiled down:
(§1)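 Compound dissolved in MeOH, applied to a 6 mm filter-paper disk and air-dried. Disk placed on an agar plate overgrown with the test organism. Growth-inhibition zone measured from the outer edge of the disk.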
A general note: A growth-free zone around the sample is the usual read-out of agar diffusion tests.

Assay [2] has as its system Cyberlindnera jadinii. Description: Antifungal activity against Candida utilis ATCC 9950 at 0.9 mol by disk diffusion method. The format is functional, organism-based. The method, boiled down:
as §1

Assay [3] has as its system Micrococcus luteus. Description: Antibacterial activity against Micrococcus luteus ATCC 49732 at 0.9 mol by disk diffusion method. The format is functional, organism-based. The gist of the method: as §1
The test system of assay [4] is Escherichia coli. Description: Antibacterial activity against Escherichia coli ATCC 11775 at 0.9 mol by disk diffusion method. The format is functional, organism-based. The method, boiled down:
as §1

Assay [5] has as its system Saccharomyces cerevisiae. Description: Antifungal activity against Saccharomyces cerevisiae ATCC 9763 at 0.9 mol by disk diffusion method. The format is functional, organism-based. The gist of the method:
as §1

Assay [6] deals with Escherichia coli. Description: Antibacterial activity against Escherichia coli ATCC 11775 at 1.3 mol by disk diffusion method. The format is functional. The method, boiled down: as §1
Assay [7] deals with Micrococcus luteus. Description: Antibacterial activity against Micrococcus luteus ATCC 49732 at 1.3 mol by disk diffusion method. The format is functional. The gist of the method:
as §1

Assay [8] deals with Cyberlindnera jadinii. Description: Antifungal activity against Candida utilis ATCC 9950 at 1.3 mol by disk diffusion method. The format is functional. The method, boiled down:
as §1

Assay [9] deals with Saccharomyces cerevisiae. Description: Antifungal activity against Saccharomyces cerevisiae ATCC 9763 at 1.3 mol by disk diffusion method. The format is functional. The gist of the method: as §1
For assay [10], the system named is Micrococcus luteus. Description: Antibacterial activity against Micrococcus luteus ATCC 49732 at 1.2 mol by disk diffusion method. The format is functional. The method, boiled down:
as §1

In assay [11] the test system is Saccharomyces cerevisiae. As to the kind of experiment: Antifungal activity against Saccharomyces cerevisiae ATCC 9763 at 1.2 mol by disk diffusion method. The format is functional. The method, boiled down:
as §1

Assay [12] has as its system Cyberlindnera jadinii. Description: Antifungal activity against Candida utilis ATCC 9950 at 1.2 mol by disk diffusion method. The format is functional. The method, boiled down: as §1
Assay [13] relates to Escherichia coli. Description: Antibacterial activity against Escherichia coli ATCC 11775 at 1.2 mol by disk diffusion method. The format is functional. The gist of the method:
as §1

The subject of assay [14] is Saccharomyces cerevisiae. Description: Antifungal activity against Saccharomyces cerevisiae ATCC 9763 at 1.5 mol by disk diffusion method. The format is functional. The method, boiled down:
as §1

For assay [15], the system named is Micrococcus luteus. As to the kind of experiment: Antibacterial activity against Micrococcus luteus ATCC 49732 at 1.5 mol by disk diffusion method. The format is functional. The gist of the method:
as §1

Assay [16] relates to Cyberlindnera jadinii. Description: Antifungal activity against Candida utilis ATCC 9950 at 1.5 mol by disk diffusion method. The format is functional. The method, boiled down: as §1
In assay [17] the test system is Escherichia coli. Description: Antibacterial activity against Escherichia coli ATCC 11775 at 1.5 mol by disk diffusion method. The format is functional. The gist of the method: as §1
The test system of assay [18] is Micrococcus luteus. As to the kind of experiment: Antibacterial activity against Micrococcus luteus ATCC 49732 at 0.7 mol by disk diffusion method. The format is functional, organism-based. The gist of the method:
as §1

Assay [19] concerns Saccharomyces cerevisiae. Description: Antifungal activity against Saccharomyces cerevisiae ATCC 9763 at 0.7 mol by disk diffusion method. The format is functional, organism-based. The method, boiled down: as §1
The test system of assay [20] is Escherichia coli. As to the kind of experiment: Antibacterial activity against Escherichia coli ATCC 11775 at 0.7 mol by disk diffusion method. The format is functional, organism-based. The method, boiled down:
as §1

For assay [21], the system named is Cyberlindnera jadinii. Description: Antifungal activity against Candida utilis ATCC 9950 at 0.7 mol by disk diffusion method. The format is functional, organism-based. The method, boiled down:
as §1

Calls of active or inactive are those of the source. The calls are words filed in the database; no cut-off is given here.

`C=CC(C)(C)[C@@]12CCN(C)[C@@H]1N(C(C)=O)c1cc(Br)ccc12` [FLUSTRAMINE F]: in [1], the “inhibition zone (IZ)” value came to 18 mm.
As for `C=CC(C)(C)[C@@]12CCN(C)[C@@H]1N(CN1c3cc(Br)ccc3[C@]3(C(C)(C)C=C)CCN(C)[C@H]13)c1cc(Br)ccc12`, the “inhibition zone (IZ)” value in [2], in assay [3], in assay [4] and in [5] was “inactive” each time.
For the molecule `CC(C)=CCC/C(C)=C/C[C@@]12CCN(C)[C@@H]1Nc1cccc(O)c12` [DEBROMOFLUSTRAMINE H], the “inhibition zone (IZ)” value in assay [6] is 22 mm; in assay [7], 23 mm; in assay [8], 28 mm; in [9], 16 mm.
On to `CC(C)=CCc1cc(Br)c2c(c1O)[C@]1(CC=C(C)C)CCN(C)[C@@H]1N2` [FLUSTRAMINE L], for which the “inhibition zone (IZ)” value in assay [10] stood at 25 mm; in [11] it was 20 mm; in assay [12], 30 mm; in [13] it was 24 mm.
Consider `CC(C)=CC[C@@]12CCN(C)[C@@H]1Nc1c(Br)ccc(O)c12` [FLUSTRAMINE I], for which the “inhibition zone (IZ)” value in assay [14] is 15 mm; in assay [15], 29 mm; in assay [16], 29 mm; in assay [17] it was 25 mm.
Turning to `C=CC(C)(C)[C@@]12CCN(C)[C@@H]1N(Cc1cc(Br)c3c(c1O)[C@]1(C/C=C(\C)CCC=C(C)C)CCN(C)[C@@H]1N3)c1cc(Br)ccc12`, the “inhibition zone (IZ)” value in assay [18], in assay [19], in assay [20] and in [21] was “inactive” in each case.
